ChEMBL document CHEMBL2390844, “Evaluation of bioactivities of chlorokojic acid derivatives against dermatophytes couplet with cytotoxicity” (Bioorg Med Chem Lett, 2013)
Converted amounts (≈) assume the structure as drawn.

How the values were obtained:
Nannizzia gypsea [1] = assay: Antidermatophytic activity against Microsporum gypseum isolate after 7 days by broth microdilution method; format: functional; conditions: 168 h
Method in brief: (§1)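 Broth microdilution per CLSI in RPMI 1640 with L-glutamine, no bicarbonate, buffered to pH 7.0 with 0.165 M MOPS, filter-sterilized. Test dilution series 128-0.0625 μg mL⁻¹; sterility and growth (inoculum) controls on each plate. Wells inoculated, incubated 28°C for 7 days, read visually with an inverted mirror; MIC recorded. Triplicate.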

Epidermophyton floccosum [2] = assay: Antidermatophytic activity against Epidermophyton floccosum isolate after 7 days by broth microdilution method; format: functional; conditions: 168 h; method in brief: as §1
Nannizzia gypsea [3] = assay: Antidermatophytic activity against Microsporum gypseum NCPF 580 after 7 days by broth microdilution method; format: functional; conditions: NCPF 580, 168 h; method in brief: as §1
[4] = Antidermatophytic activity against Trichophyton mentagrophytes var. erinacei isolate after 7 days by broth microdilution method; format: functional; conditions: Arthroderma benhamiae; method in brief: as §1
[5] = Cytotoxicity against human MRC5 cells; format: cell-based; conditions: read-out: MNCC
Method in brief: (§2)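 Maximum non-toxic concentration (MNTC) determined in HeLa and MRC-5 cells by a previously described method, based on cellular morphological alteration.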

[6] = Antidermatophytic activity against Trichophyton mentagrophytes var. erinacei NCPF 375 after 7 days by broth microdilution method; format: functional; conditions: Arthroderma benhamiae; method in brief: as §1
[7] = Cytotoxicity against human HeLa cells; format: cell-based; conditions: read-out: MNCC; method in brief: as §2
Epidermophyton floccosum [8] = assay: Antidermatophytic activity against Epidermophyton floccosum RSKK 3027 after 7 days by broth microdilution method; format: functional; conditions: RSKK 3027, 168 h; method in brief: as §1

SMILES | MIC (Nannizzia gypsea [1]) [µg/mL] | MIC (Epidermophyton floccosum [2]) [µg/mL] | MIC (Nannizzia gypsea [3]) [µg/mL] | MIC [4] [µg/mL] | MNTC [5] [µg/mL] | MIC [6] [µg/mL] | MNTC [7] [µg/mL] | MIC (Epidermophyton floccosum [8]) [µg/mL]
O=c1cc(CCl)oc(CN2CCN(Cc3ccc(C(F)(F)F)cc3)CC2)c1O | 8 (≈ 19.2 µM) | 8 (≈ 19.2 µM) | 4 (≈ 9.6 µM) | 8 (≈ 19.2 µM) | ≥ 512 | 4 (≈ 9.6 µM) | ≥ 512 | 4 (≈ 9.6 µM)
O=c1cc(CCl)oc(CN2CCN(c3ccc(F)cc3)CC2)c1O | 16 (≈ 45.4 µM) | 16 (≈ 45.4 µM) | 8 (≈ 22.7 µM) | 8 (≈ 22.7 µM) | ≥ 128 | 8 (≈ 22.7 µM) | – | 8 (≈ 22.7 µM)
Cc1ccc(N2CCN(Cc3oc(CCl)cc(=O)c3O)CC2)cc1 | 8 (≈ 22.9 µM) | 8 (≈ 22.9 µM) | 4 (≈ 11.5 µM) | 8 (≈ 22.9 µM) | ≥ 64 | 4 (≈ 11.5 µM) | ≥ 64 | 4 (≈ 11.5 µM)
O=c1cc(CCl)oc(CN2CCN(Cc3ccccc3)CC2)c1O | 32 (≈ 91.7 µM) | 32 (≈ 91.7 µM) | 16 (≈ 45.9 µM) | 32 (≈ 91.7 µM) | ≥ 512 | 16 (≈ 45.9 µM) | ≥ 512 | 16 (≈ 45.9 µM)
O=c1cc(CCl)oc(CN2CCN(Cc3ccc(Cl)cc3)CC2)c1O | 8 (≈ 20.9 µM) | 8 (≈ 20.9 µM) | 4 (≈ 10.4 µM) | 8 (≈ 20.9 µM) | ≥ 128 | 4 (≈ 10.4 µM) | ≥ 128 | 4 (≈ 10.4 µM)
O=c1cc(CCl)oc(CN2CCN(c3ccc([N+](=O)[O-])cc3)CC2)c1O | 32 (≈ 84.3 µM) | 32 (≈ 84.3 µM) | 16 (≈ 42.1 µM) | 32 (≈ 84.3 µM) | ≥ 512 | 16 (≈ 42.1 µM) | ≥ 512 | 16 (≈ 42.1 µM)
O=c1cc(CCl)oc(CN2CCN(C3CCCCC3)CC2)c1O | 32 (≈ 93.9 µM) | 32 (≈ 93.9 µM) | 16 (≈ 46.9 µM) | 16 (≈ 46.9 µM) | ≥ 512 | 16 (≈ 46.9 µM) | ≥ 512 | 16 (≈ 46.9 µM)
O=c1cc(CCl)oc(CN2CCN(c3ccc(C(F)(F)F)cc3)CC2)c1O | 64 (≈ 159 µM) | 64 (≈ 159 µM) | 32 (≈ 79.4 µM) | 64 (≈ 159 µM) | ≥ 128 | 32 (≈ 79.4 µM) | – | 32 (≈ 79.4 µM)
O=c1cc(CCl)oc(CN2CCN(Cc3cc(F)ccc3F)CC2)c1O | 8 (≈ 20.8 µM) | 8 (≈ 20.8 µM) | 4 (≈ 10.4 µM) | 8 (≈ 20.8 µM) | ≥ 256 | 4 (≈ 10.4 µM) | ≥ 256 | 4 (≈ 10.4 µM)
Cc1cccc(N2CCN(Cc3oc(CCl)cc(=O)c3O)CC2)c1C | 16 (≈ 44.1 µM) | 16 (≈ 44.1 µM) | 8 (≈ 22 µM) | 8 (≈ 22 µM) | ≥ 256 | 4 (≈ 11 µM) | ≥ 256 | 8 (≈ 22 µM)
N#CC1(c2ccccc2)CCN(Cc2oc(CCl)cc(=O)c2O)CC1 | 32 (≈ 89.2 µM) | 32 (≈ 89.2 µM) | 16 (≈ 44.6 µM) | 32 (≈ 89.2 µM) | ≥ 256 | 16 (≈ 44.6 µM) | ≥ 256 | 16 (≈ 44.6 µM)
O=c1cc(CCl)oc(CN2CCN(c3ccccc3)CC2)c1O | 8 (≈ 23.9 µM) | 8 (≈ 23.9 µM) | 8 (≈ 23.9 µM) | 16 (≈ 47.8 µM) | ≥ 256 | 8 (≈ 23.9 µM) | ≥ 256 | 4 (≈ 11.9 µM)
O=c1cc(CCl)oc(CN2CC=C(c3ccccc3)CC2)c1O | 16 (≈ 48.2 µM) | 16 (≈ 48.2 µM) | 8 (≈ 24.1 µM) | 16 (≈ 48.2 µM) | ≥ 256 | 8 (≈ 24.1 µM) | ≥ 256 | 8 (≈ 24.1 µM)
O=c1cc(CCl)occ1O | 4 (≈ 24.9 µM) | 16 (≈ 99.7 µM) | 2 (≈ 12.5 µM) | 8 (≈ 49.8 µM) | ≥ 256 | 4 (≈ 24.9 µM) | ≥ 256 | 8 (≈ 49.8 µM)
Cc1cccc(CN2CCN(Cc3oc(CCl)cc(=O)c3O)CC2)c1 | 32 (≈ 88.2 µM) | 32 (≈ 88.2 µM) | 16 (≈ 44.1 µM) | 16 (≈ 44.1 µM) | ≥ 512 | 16 (≈ 44.1 µM) | ≥ 512 | 16 (≈ 44.1 µM)
O=c1cc(CCl)oc(CN2CC=C(c3ccc(F)cc3)CC2)c1O | 16 (≈ 45.7 µM) | 16 (≈ 45.7 µM) | 16 (≈ 45.7 µM) | 16 (≈ 45.7 µM) | ≥ 256 | 16 (≈ 45.7 µM) | ≥ 256 | 16 (≈ 45.7 µM)
O=C(OCc1ccccc1)N1CCN(Cc2oc(CCl)cc(=O)c2O)CC1 | 8 (≈ 20.4 µM) | 8 (≈ 20.4 µM) | 4 (≈ 10.2 µM) | 8 (≈ 20.4 µM) | ≥ 128 | 4 (≈ 10.2 µM) | ≥ 256 | 4 (≈ 10.2 µM)
COC1=CC(=O)C[C@@H](C)[C@]12Oc1c(Cl)c(OC)cc(OC)c1C2=O [GRISEOFULVIN] | 1 (≈ 2.83 µM) | 1 (≈ 2.83 µM) | 0.5 (≈ 1.42 µM) | 1 (≈ 2.83 µM) | – | 0.5 (≈ 1.42 µM) | – | 0.5 (≈ 1.42 µM)
O=C(C1CCCCC1)N1CCN(Cc2oc(CCl)cc(=O)c2O)CC1 | 32 (≈ 86.8 µM) | 32 (≈ 86.8 µM) | 16 (≈ 43.4 µM) | 16 (≈ 43.4 µM) | ≥ 128 | 8 (≈ 21.7 µM) | ≥ 128 | 16 (≈ 43.4 µM)
O=c1cc(CCl)oc(CN2CCN(Cc3cccc(C(F)(F)F)c3)CC2)c1O | 8 (≈ 19.2 µM) | 8 (≈ 19.2 µM) | 4 (≈ 9.6 µM) | 8 (≈ 19.2 µM) | ≥ 512 | 4 (≈ 9.6 µM) | ≥ 512 | 4 (≈ 9.6 µM)
CC(=O)c1ccc(N2CCN(Cc3oc(CCl)cc(=O)c3O)CC2)cc1 | 16 (≈ 42.5 µM) | 16 (≈ 42.5 µM) | 16 (≈ 42.5 µM) | 16 (≈ 42.5 µM) | ≥ 512 | 16 (≈ 42.5 µM) | ≥ 512 | 16 (≈ 42.5 µM)
CCC(C)n1ncn(-c2ccc(N3CCN(c4ccc(OCC5COC(Cn6cncn6)(c6ccc(Cl)cc6Cl)O5)cc4)CC3)cc2)c1=O (configuration not stated) [ITRACONAZOLE] | 0.25 (≈ 0.354 µM) | 0.25 (≈ 0.354 µM) | 0.125 (≈ 0.177 µM) | 0.5 (≈ 0.709 µM) | – | 0.25 (≈ 0.354 µM) | – | 0.125 (≈ 0.177 µM)
O=c1cc(CCl)oc(CN2CCN(c3ccccc3F)CC2)c1O | 16 (≈ 45.4 µM) | 32 (≈ 90.7 µM) | 8 (≈ 22.7 µM) | 16 (≈ 45.4 µM) | ≥ 128 | 8 (≈ 22.7 µM) | – | 16 (≈ 45.4 µM)
CN(C/C=C/C#CC(C)(C)C)Cc1cccc2ccccc12 [TERBINAFINE] | 0.5 (≈ 1.72 µM) | 0.5 (≈ 1.72 µM) | 0.25 (≈ 0.858 µM) | 0.25 (≈ 0.858 µM) | – | 0.125 (≈ 0.429 µM) | – | 0.25 (≈ 0.858 µM)
O=c1cc(CCl)oc(CN2CCN(Cc3c(Cl)cccc3Cl)CC2)c1O | 8 (≈ 19.2 µM) | 8 (≈ 19.2 µM) | 4 (≈ 9.58 µM) | 8 (≈ 19.2 µM) | ≥ 512 | 4 (≈ 9.58 µM) | ≥ 256 | 4 (≈ 9.58 µM)
O=c1cc(CCl)oc(CN2CC=C(c3ccc(Cl)cc3)CC2)c1O | 8 (≈ 21.8 µM) | 8 (≈ 21.8 µM) | 8 (≈ 21.8 µM) | 8 (≈ 21.8 µM) | ≥ 256 | 8 (≈ 21.8 µM) | ≥ 256 | 8 (≈ 21.8 µM)
O=c1cc(CCl)oc(CN2CCN(CC3CCCCC3)CC2)c1O | 8 (≈ 22.5 µM) | 8 (≈ 22.5 µM) | 4 (≈ 11.3 µM) | 8 (≈ 22.5 µM) | ≥ 512 | 4 (≈ 11.3 µM) | ≥ 256 | 4 (≈ 11.3 µM)
